Assay [1] relates to PC-3. Description: Cytotoxicity against human PC3 cells after 72 hrs by MTT assay. Format: functional, cell-based. Conditions: PC-3, 72 h. The gist of the method:
(§1)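 MTT colorimetric assay on human cancer cell lines; IC50 growth inhibitory concentration determined in vitro for each compound.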

Assay [2] is described as follows: Cytotoxicity against human OE21 cells after 72 hrs by MTT assay. Format: functional, cell-based. Conditions: OE21, 72 h. Summed up: as §1
Background: Tetrazolium dyes change colour on reduction, which living cells bring about.

Assay [3] is described as follows: Cytotoxicity against human U373 cells assessed as growth inhibition at MTT assay-related IC50 by quantitative video microscopy relative to control. Format: functional, U-373MG ATCC.
For assay [4], the system named is LoVo. Description: Cytotoxicity against human LoVo cells after 72 hrs by MTT assay. Format: functional, cell-based. Summed up:
as §1

Assay [5] is described as follows: Cytotoxicity against human U373 cells after 72 hrs by MTT assay. It is filed as functional, cell-based, U-373MG ATCC. Conditions: U373 MG. The gist of the method:
as §1

Assay [6] has as its system SK-MEL-28. Description: Cytotoxicity against human SK-MEL-28 cells after 72 hrs by MTT assay. It is filed as functional, cell-based. Conditions: SK-MEL-28, 72 h. The gist of the method: as §1
In assay [7] the test system is A549. The assay can be described thus: Cytotoxicity against human A549 cells after 72 hrs by MTT assay. It is filed as functional, cell-based. Conditions: A549, 72 h. Summed up:
as §1

Assay [8] is described as follows: Induction of human U373 cell death assessed as morphological changes at MTT assay-related IC50 after 72 hrs by quantitative video microscopy. Format: functional, U-373MG ATCC.

The values below come from ChEMBL document CHEMBL1799918, “Growth inhibitory activities of oxyprenylated and non-prenylated naturally occurring phenylpropanoids in cancer cell lines” (Bioorg Med Chem Lett, 2011).

pIC50: −log10 of the molar value.

Take `COc1cc(/C=C/C=O)cc(OC)c1OCC=C(C)C`: the negative-log IC50 (pIC50) (in general, −log10 of the IC50, conventionally taken in molar units) in assay [1] is 4.55; in assay [2] it was 4.54; in assay [4], 4.51; in assay [5] it was 4.52; in assay [6], 4.49; in assay [7] it was 4.17. The “growth inhibition (GI)” value in assay [3] is 90%. The Activity in assay [8] is 100%.
For the compound `COc1cc(/C=C/CO)cc(OC)c1OC/C=C(\C)CCC=C(C)C` [NELUMOL A], the pIC50 in assay [1] is 4.40; in assay [2] it was 4.41; in assay [4] it was 4.42; in assay [5] it was 4.38; in assay [6], 4.14; in assay [7], 4.12. Also, the “growth inhibition (GI)” value in assay [3] was found to be 80%. Moreover, the Activity in assay [8] worked out at 17%.
As to `COc1cc(/C=C/C=O)ccc1OC/C=C(\C)CCC=C(C)C`, the negative logarithm of the IC50 (pIC50) is 4.62 in assay [1]; 4.47 in assay [2]; 4.92 in assay [4]; 5.15 in assay [5]; 4.55 in assay [6]; 5.30 in assay [7]. The “growth inhibition (GI)” value in assay [3] is reported as 80%. In assay [8], the Activity was found to be 26%.
Regarding `COc1cc(C(=O)O)ccc1O` [VANILLIC ACID], the pIC50 in assay [1] is less than 4.00; in assay [2], 4.21; in assay [4], 4.04; in assay [5] it was less than 4.00; in assay [6], less than 4.00; in assay [7] it was less than 4.00.
As to `CC(=O)c1ccc(OC/C=C(\C)CCC=C(C)C)cc1O`, the pIC50 in assay [1] is 4.57; in assay [2], 4.43; in assay [4], 4.42; in assay [5], 4.32; in assay [6], 4.36; in assay [7], 4.29. In addition, in assay [3], the “growth inhibition (GI)” value was determined as 80%. Besides, in assay [8], the Activity was 17%.
`CC(C)=CCOc1ccc(C(=O)O)cc1` [VALENCIC ACID]: the pIC50 in assay [1], in assay [2], in assay [4], in assay [5], in assay [6] and in assay [7] was less than 4.00 throughout.
With `Cc1cc(O)c2c(c1)C(=O)c1cc(O)cc(O)c1C2=O` [EMODIN], the negative logarithm of the IC50 (pIC50) in assay [1] was 4.46; in assay [2], 4.54; in assay [4], 4.57; in assay [5], 4.51; in assay [6], 4.46; in assay [7], 4.55. Moreover, in assay [3], the “growth inhibition (GI)” value is given as 90%. In assay [8], the Activity was 99%.
As to `COc1cc(/C=C/CO)cc(OC)c1OCC=C(C)C`, the pIC50 in assay [1], in assay [2], in assay [4], in assay [5], in assay [6] and in assay [7] was less than 4.00 in each case.
Take `COc1cc(/C=C/CO)cc(OC)c1O`: the pIC50 in assay [1] was less than 4.00; in assay [2] it was 4.10; in assay [4], less than 4.00; in assay [5], less than 4.00; in assay [6], less than 4.00; in assay [7] it was less than 4.00.
For `O=c1ccc2ccc(O)cc2o1` [UMBELLIFERONE], the pIC50 in assay [1] is less than 4.00; in assay [2], 4.48; in assay [4], 4.01; in assay [5] it was less than 4.00; in assay [6], less than 4.00; in assay [7], less than 4.00.
`CC(C)=CCC/C(C)=C/CC/C(C)=C/COc1ccc2ccc(=O)oc2c1` [UMBELLIPRENIN]: the pIC50 in assay [1] is 4.12; in assay [2], 4.52; in assay [4], 4.30; in assay [5] it was 4.14; in assay [6] it was 4.18; in assay [7], 4.15. Besides, in assay [3], the “growth inhibition (GI)” value is reported as 90%. For the same compound, in assay [8], the Activity is reported as 40%.
As for `CC(C)=CCOc1ccc2ccc(=O)oc2c1O`, the negative logarithm of the IC50 (pIC50) in assay [1] was less than 4.00; in assay [2] it was less than 4.00; in assay [4], 4.04; in assay [5] it was less than 4.00; in assay [6] it was less than 4.00; in assay [7] it was less than 4.00.
For `CC(C)=CCC/C(C)=C/COc1cc(O)c2c(c1)C(=O)c1cc(C)cc(O)c1C2=O`, the negative-log IC50 (pIC50) in assay [1] is 4.52; in assay [2], less than 4.00; in assay [4] it was 4.85; in assay [5], 4.74; in assay [6] it was 4.40; in assay [7], 4.49. Moreover, the “growth inhibition (GI)” value in assay [3] is given as 90%. The Activity in assay [8] is recorded as 100%.
Take `COc1cc(/C=C/C(=O)O)ccc1O` [FERULATE]: the negative-log IC50 (pIC50) in assay [1] is less than 4.00; in assay [2] it was 4.17; in assay [4] it was 4.02; in assay [5] it was less than 4.00; in assay [6] it was less than 4.00; in assay [7] it was less than 4.00.
As for `O=C(O)c1ccc(O)cc1` [PARABEN], the negative logarithm of the IC50 (pIC50) in assay [1] was less than 4.00; in assay [2], 4.15; in assay [4], 4.03; in assay [5] it was less than 4.00; in assay [6] it was less than 4.00; in assay [7] it was less than 4.00.
On to `CC(C)=CCOc1ccc(C(=O)/C=C/c2ccccc2)c(O)c1` [CORDOIN], for which the pIC50 was 4.15 in assay [1]; 4.41 in assay [2]; 4.24 in assay [4]; 4.28 in assay [5]; 4.09 in assay [6]; 4.27 in assay [7]. For the same compound, the “growth inhibition (GI)” value in assay [3] turned out to be 95%. Moreover, the Activity in assay [8] was found to be 88%.
For `CC(C)=CCOc1ccc(C(=O)/C=C/c2ccc(O)cc2)c(O)c1`, the pIC50 is less than 4.00 in assay [1]; 4.24 in assay [2]; 4.24 in assay [4]; 4.06 in assay [5]; less than 4.00 in assay [6]; 4.18 in assay [7]. Besides, the “growth inhibition (GI)” value in assay [3] is 70%. The Activity in assay [8] turned out to be 17%.
For the compound `CC(C)=CCC/C(C)=C/COc1ccc2ccc(=O)oc2c1` [AURAPTENE], the negative logarithm of the IC50 (pIC50) in assay [1] was 4.19; in assay [2], 4.24; in assay [4] it was 4.18; in assay [5], 4.09; in assay [6], 4.06; in assay [7], 4.09. For the same compound, the “growth inhibition (GI)” value in assay [3] amounted to 90%. Moreover, the Activity in assay [8] worked out at 58%.
As for `O=C(/C=C/c1ccccc1)c1ccc(O)cc1O` [2',4'-DIHYDROXYCHALCONE], the negative logarithm of the IC50 (pIC50) is less than 4.00 in assay [1]; 4.31 in assay [2]; 4.09 in assay [4]; less than 4.00 in assay [5]; 4.12 in assay [6]; less than 4.00 in assay [7].
In the case of `COc1cc(/C=C/C=O)cc(OC)c1OC/C=C(\C)CCC=C(C)C` [NELUMAL A], the pIC50 in assay [1] is 4.41; in assay [2], 4.57; in assay [4] it was 4.64; in assay [5] it was 5.10; in assay [6], 4.59; in assay [7], 4.15. The “growth inhibition (GI)” value in assay [3] was 80%. In addition, in assay [8], the Activity came out at 100%.
For the compound `COc1cc(/C=C/C(=O)O)ccc1OC/C=C(\C)CCC=C(C)C`, the pIC50 in assay [1], in assay [2], in assay [4], in assay [5], in assay [6] and in assay [7] was less than 4.00 throughout.
`CC(=O)c1c(O)cc(O)cc1O` [2,4,6-TRIHYDROXYACETOPHENONE]: the negative-log IC50 (pIC50) was less than 4.00 in assay [1]; 4.38 in assay [2]; 4.05 in assay [4]; less than 4.00 in assay [5]; less than 4.00 in assay [6]; 4.00 in assay [7].
Turning to `COc1cc(/C=C/CO)ccc1OC/C=C(\C)CCC=C(C)C`, the negative-log IC50 (pIC50) in assay [1] is 4.68; in assay [2] it was 4.64; in assay [4], 4.57; in assay [5], 4.60; in assay [6], 4.51; in assay [7] it was 4.54. In assay [3], the “growth inhibition (GI)” value stood at 80%. Also, the Activity in assay [8] was 41%.
In the case of `CC(C)=CCOc1ccc2ccc(=O)oc2c1` [7-PRENYLOXYCOUMARIN], the pIC50 in assay [1] is less than 4.00; in assay [2], 4.10; in assay [4], 4.09; in assay [5] it was less than 4.00; in assay [6] it was less than 4.00; in assay [7] it was less than 4.00.
For the compound `COc1cc(/C=C/C(=O)O)ccc1OCC=C(C)C` [BOROPINIC ACID], the pIC50 in assay [1], in assay [2], in assay [4], in assay [5], in assay [6] and in assay [7] was less than 4.00 in each case.
`O=C(O)/C=C/c1ccc(O)cc1` [COUMARIC ACID]: the pIC50 in assay [1] is less than 4.00; in assay [2] it was 4.18; in assay [4], 4.09; in assay [5], less than 4.00; in assay [6], less than 4.00; in assay [7], less than 4.00.
With `CC(=O)c1ccc(OCC=C(C)C)cc1O`, the negative-log IC50 (pIC50) in assay [1], in assay [2], in assay [4], in assay [5], in assay [6] and in assay [7] was less than 4.00 in each case.
On to `CC(C)=CCC/C(C)=C/COc1ccc(/C=C/C(=O)O)cc1`, for which the negative logarithm of the IC50 (pIC50) in assay [1], in assay [2], in assay [4], in assay [5], in assay [6] and in assay [7] was less than 4.00 in each case.
In the case of `CC(=O)c1ccc(O)cc1O`, the pIC50 in assay [1] is less than 4.00; in assay [2], 4.35; in assay [4] it was 4.01; in assay [5], less than 4.00; in assay [6], less than 4.00; in assay [7] it was less than 4.00.
As to `COc1cc(C(=O)O)ccc1OCC=C(C)C`, the pIC50 in assay [1], in assay [2], in assay [4], in assay [5], in assay [6] and in assay [7] was less than 4.00 throughout.
